The source of these data is PMC8547165 (Environmental science & technology, 2021).

A short description of series [1]: QAC levels in human blood. The note with it: human serum, n = 111; for Median concentration: non-detects = 1/2 MDL. In kind it is in vivo.
Series [2] in a line: Hepatic clearance in vitro-in vivo extrapolation. The arrangement: species or system human. The note with it: IVIVE. The method, boiled down: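 Human liver microsomes (1 mg/mL) in 50 mM phosphate pH 7.4 with 3 mM MgCl2, 0.5 uM substrate, 0.5% DMSO, NADPH-generating system, 37 °C, triplicate, stopped at 0–3 h; depletion fitted mono-exponentially for CLin vitro. Unbound fraction from NSB-corrected serum ultrafiltration and 60-min blood/serum ratio. Scaled by 34 mg microsomal protein/g liver, hepatic blood flow 42.6 mL/h/g liver.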

Where only a bound is given, the exact number is not on record here.

Regarding `CCCCCCCC[N+](C)(C)Cc1ccccc1` [C8-BAC], in series [1] (before COVID-19 (2019)), the Maximum concentration was 0.196 ng/mL, the Minimum concentration result is given as “<MDL” and the Median concentration entry is “<MDL”. Also, in series [1] (during COVID-19 (2020)), the Maximum concentration came out at 0.433 ng/mL, the Minimum concentration entry is “<MDL” and the Median concentration worked out at 0.055 ng/mL.
Consider `CCCCCCCC[N+](C)(C)CCCCCCCC` [C8-DDAC], for which, in series [1] (before COVID-19 (2019)), the Maximum concentration was found to be 0.447 ng/mL, the Minimum concentration result is reported as “<MDL” and the Median concentration result is reported as “<MDL”. In addition, in series [1] (during COVID-19 (2020)), the Maximum concentration was found to be 0.219 ng/mL, the Minimum concentration result was “<MDL” and the Median concentration result is on record as “<MDL”.
Consider `CCCCCCCCCC[N+](C)(C)Cc1ccccc1` [C10-BAC], for which, in series [1] (before COVID-19 (2019)), the Maximum concentration came out at 0.166 ng/mL, the Minimum concentration entry is reported as “<MDL” and the Median concentration entry is given as “<MDL”. For the same molecule, in series [1] (during COVID-19 (2020)), the Maximum concentration came out at 1.45 ng/mL, the Minimum concentration result is “<MDL” and the Median concentration entry is listed as “<MDL”.
For the molecule `CCCCCCCCCC[N+](C)(C)CCCCCCCCCC` [C10-DDAC], in series [1] (before COVID-19 (2019)), the Maximum concentration is on record as 0.206 ng/mL, the Minimum concentration entry is reported as “<MDL” and the Median concentration entry is reported as “<MDL”. Moreover, in series [1] (during COVID-19 (2020)), the Maximum concentration was 0.620 ng/mL, the Minimum concentration result is recorded as “<MDL” and the Median concentration came to 0.089 ng/mL.
With `CCCCCCCCCCCC[N+](C)(C)C` [C12-ATMAC], the “Fold lower CLinvivo than C14- and C16-ATMACs” value in series [2] was 2-4 times. Besides, in series [1] (before COVID-19 (2019)), the Maximum concentration is listed as 8.55 ng/mL, the Minimum concentration result is “<MDL” and the Median concentration is recorded as 0.981 ng/mL. In series [1] (during COVID-19 (2020)), the Maximum concentration came out at 6.84 ng/mL, the Minimum concentration result was “<MDL” and the Median concentration is listed as 0.612 ng/mL.
As for `CCCCCCCCCCCC[N+](C)(C)Cc1ccccc1` [C12-BAC], in series [1] (before COVID-19 (2019)), the Maximum concentration was determined as 1.40 ng/mL, the Minimum concentration result was “<MDL” and the Median concentration came out at 0.289 ng/mL. In series [1] (during COVID-19 (2020)), the Maximum concentration is 22.1 ng/mL, the Minimum concentration result is listed as “<MDL” and the Median concentration came out at 0.634 ng/mL.
For `CCCCCCCCCCCCCC[N+](C)(C)C` [C14-ATMAC], in series [1] (before COVID-19 (2019)), the Maximum concentration is on record as 1.86 ng/mL, the Minimum concentration entry is on record as “<MDL” and the Median concentration came to 0.667 ng/mL. Also, in series [1] (during COVID-19 (2020)), the Maximum concentration is recorded as 3.75 ng/mL, the Minimum concentration result is reported as “<MDL” and the Median concentration was determined as 0.929 ng/mL.
As for `CCCCCCCCCCCCCC[N+](C)(C)Cc1ccccc1` [C14-BAC], in series [1] (before COVID-19 (2019)), the Maximum concentration came to 2.36 ng/mL, the Minimum concentration entry was “<MDL” and the Median concentration was determined as 0.490 ng/mL. In series [1] (during COVID-19 (2020)), the Maximum concentration was determined as 40.1 ng/mL, the Minimum concentration result is “<MDL” and the Median concentration was 1.14 ng/mL.
`CCCCCCCCCCCCCC[N+](C)(C)CCCCCCCCCCCCCC` [C14-DDAC]: in series [1] (before COVID-19 (2019)), the Maximum concentration is listed as 0.522 ng/mL, the Minimum concentration result was “<MDL” and the Median concentration result is “<MDL”. Moreover, in series [1] (during COVID-19 (2020)), the Maximum concentration came to 0.795 ng/mL, the Minimum concentration result is “<MDL” and the Median concentration result is reported as “<MDL”.
Turning to `CCCCCCCCCCCCCCCC[N+](C)(C)C` [C16-ATMAC], in series [1] (before COVID-19 (2019)), the Maximum concentration turned out to be 5.65 ng/mL, the Minimum concentration result is reported as “<MDL” and the Median concentration result is recorded as “<MDL”. For the same molecule, in series [1] (during COVID-19 (2020)), the Maximum concentration is 3.53 ng/mL, the Minimum concentration result was “<MDL” and the Median concentration is recorded as 0.966 ng/mL.
For `CCCCCCCCCCCCCCCC[N+](C)(C)Cc1ccccc1` [C16-BAC], in series [1] (before COVID-19 (2019)), the Maximum concentration is listed as 0.800 ng/mL, the Minimum concentration result was “<MDL” and the Median concentration was 0.080 ng/mL. Besides, in series [1] (during COVID-19 (2020)), the Maximum concentration is listed as 16.4 ng/mL, the Minimum concentration result is “<MDL” and the Median concentration is on record as 0.346 ng/mL.
As to `CCCCCCCCCCCCCCCC[N+](C)(C)CCCCCCCCCCCCCCCC` [C16-DDAC], in series [1] (before COVID-19 (2019)), the Maximum concentration turned out to be 0.142 ng/mL, the Minimum concentration entry was “<MDL” and the Median concentration result was “<MDL”. In series [1] (during COVID-19 (2020)), the Maximum concentration is reported as 0.576 ng/mL, the Minimum concentration result is “<MDL” and the Median concentration result is listed as “<MDL”.
Take `CCCCCCCCCCCCCCCCCC[N+](C)(C)C` [C18-ATMAC]: in series [1] (before COVID-19 (2019)), the Maximum concentration was determined as 0.171 ng/mL, the Minimum concentration result is “<MDL” and the Median concentration result is listed as “<MDL”. Also, in series [1] (during COVID-19 (2020)), the Maximum concentration amounted to 3.62 ng/mL, the Minimum concentration result was “<MDL” and the Median concentration entry is reported as “<MDL”.
As for `CCCCCCCCCCCCCCCCCC[N+](C)(C)Cc1ccccc1` [C18-BAC], in series [1] (before COVID-19 (2019)), the Maximum concentration came out at 2.14 ng/mL, the Minimum concentration result is recorded as “<MDL” and the Median concentration entry was “<MDL”. For the same molecule, in series [1] (during COVID-19 (2020)), the Maximum concentration was 1.41 ng/mL, the Minimum concentration result is “<MDL” and the Median concentration is 0.180 ng/mL.
As to `CCCCCCCCCCCCCCCCCC[N+](C)(C)CCCCCCCCCCCCCCCCCC` [C18-DDAC], in series [1] (before COVID-19 (2019)), the Maximum concentration is 5.77 ng/mL, the Minimum concentration result was “<MDL” and the Median concentration entry was “<MDL”. Besides, in series [1] (during COVID-19 (2020)), the Maximum concentration came out at 5.35 ng/mL, the Minimum concentration result is on record as “<MDL” and the Median concentration result is reported as “<MDL”.
